Measured values taken from ChEMBL document CHEMBL4627381, “Licochalcone A Selectively Resensitizes ABCG2-Overexpressing Multidrug-Resistant Cancer Cells to Chemotherapeutic Drugs” (J Nat Prod, 2020).

What was measured:
Assay type in all cases: cell-based; call rule not given here
[1] = test system: HEK293; assay: Effect on mitoxantrone-induced cytotoxicity against HEK293 cells assessed as fold change in mitoxantrone IC50 at 0.5 uM after 72 hrs by CCK8 assay relative to mitoxantrone IC50; conditions: human, hek293, 72 h
Summary of the method: (§1)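 Reversal assay in parental pcDNA-HEK293 and transfected HEK293 lines (ABCB1 for colchicine, ABCC1 for etoposide, ABCG2 for mitoxantrone/topotecan). Substrate drug series was given with or without nontoxic modulator (0.5, 1.0, 2.0 or 3.0 μM) for 72 h, with a CCK-8 read-out. Fold-reversal is substrate IC50 without modulator divided by IC50 with modulator. Three independent experiments.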

[2] = molecular target: Multidrug resistance-associated protein 1 (Homo sapiens, UniProt P33527); assay: Modulation of human ABCC1 expressed in HEK293/MRP1 cells assessed as increase in intracellular calcein-AM accumulation at 20 uM incubated for 10 mins by FACScan flow cytometry
Sequence of Multidrug resistance-associated protein 1 (P33527 whole entry): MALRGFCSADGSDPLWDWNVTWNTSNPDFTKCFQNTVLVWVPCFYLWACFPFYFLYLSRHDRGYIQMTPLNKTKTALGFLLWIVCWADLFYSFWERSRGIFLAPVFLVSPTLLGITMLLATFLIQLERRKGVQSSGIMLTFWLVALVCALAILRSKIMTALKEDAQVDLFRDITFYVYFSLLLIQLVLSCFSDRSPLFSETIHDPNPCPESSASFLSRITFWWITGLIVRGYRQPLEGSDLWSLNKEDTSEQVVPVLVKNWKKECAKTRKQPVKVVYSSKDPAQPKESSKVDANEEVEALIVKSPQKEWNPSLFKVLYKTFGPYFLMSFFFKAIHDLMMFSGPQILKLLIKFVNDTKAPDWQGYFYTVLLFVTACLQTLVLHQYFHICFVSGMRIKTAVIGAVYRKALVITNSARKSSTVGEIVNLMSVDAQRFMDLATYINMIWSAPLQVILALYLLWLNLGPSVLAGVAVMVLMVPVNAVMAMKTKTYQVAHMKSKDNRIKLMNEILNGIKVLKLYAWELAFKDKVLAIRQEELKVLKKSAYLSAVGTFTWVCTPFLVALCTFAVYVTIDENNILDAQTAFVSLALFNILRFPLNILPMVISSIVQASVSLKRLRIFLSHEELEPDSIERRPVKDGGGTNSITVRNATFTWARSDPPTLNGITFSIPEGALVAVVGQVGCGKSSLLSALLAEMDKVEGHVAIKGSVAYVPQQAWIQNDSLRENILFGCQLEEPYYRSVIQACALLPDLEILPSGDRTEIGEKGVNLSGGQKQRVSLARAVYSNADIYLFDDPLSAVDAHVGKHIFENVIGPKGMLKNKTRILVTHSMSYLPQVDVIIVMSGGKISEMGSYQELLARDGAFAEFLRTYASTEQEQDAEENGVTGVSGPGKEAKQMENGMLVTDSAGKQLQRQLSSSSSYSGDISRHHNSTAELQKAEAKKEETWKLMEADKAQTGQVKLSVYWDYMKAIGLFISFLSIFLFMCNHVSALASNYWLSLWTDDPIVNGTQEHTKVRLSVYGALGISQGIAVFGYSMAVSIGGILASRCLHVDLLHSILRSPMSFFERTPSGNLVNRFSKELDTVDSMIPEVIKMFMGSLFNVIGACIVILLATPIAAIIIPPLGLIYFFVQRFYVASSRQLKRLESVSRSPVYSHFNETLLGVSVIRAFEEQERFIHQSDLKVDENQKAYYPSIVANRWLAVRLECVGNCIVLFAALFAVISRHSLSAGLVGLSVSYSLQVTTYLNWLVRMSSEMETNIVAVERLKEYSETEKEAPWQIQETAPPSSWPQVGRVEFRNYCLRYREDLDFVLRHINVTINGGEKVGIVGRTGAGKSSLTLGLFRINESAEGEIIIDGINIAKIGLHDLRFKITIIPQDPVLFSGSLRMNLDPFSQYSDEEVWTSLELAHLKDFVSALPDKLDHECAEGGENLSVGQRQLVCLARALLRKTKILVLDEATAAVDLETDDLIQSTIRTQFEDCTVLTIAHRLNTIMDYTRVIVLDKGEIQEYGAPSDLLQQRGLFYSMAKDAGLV
Summary of the method: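 Cells held drug-free 7 days. 3 × 10^5 cells in IMDM with 5% FCS were loaded with calcein-AM for 10 min, with or without 20 μM LCA. Reference inhibitors were tariquidar 3 μM (ABCB1) and MK-571 25 μM (ABCC1). Calcein fluorescence (ex 485/em 535 nm) was read by flow cytometry; at least three independent experiments.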

[3] = molecular target: T1, Broad substrate specificity ATP-binding cassette transporter ABCG2 (Homo sapiens, UniProt Q9UNQ0); assay: Reversal of human ABCG2-mediated multidrug resistance in HEK293/R482 cells assessed as fold change in mitoxantrone IC50 at 1 uM after 72 hrs by CCK8 assay relative to mitoxantrone IC50
T1 sequence (Q9UNQ0 whole entry): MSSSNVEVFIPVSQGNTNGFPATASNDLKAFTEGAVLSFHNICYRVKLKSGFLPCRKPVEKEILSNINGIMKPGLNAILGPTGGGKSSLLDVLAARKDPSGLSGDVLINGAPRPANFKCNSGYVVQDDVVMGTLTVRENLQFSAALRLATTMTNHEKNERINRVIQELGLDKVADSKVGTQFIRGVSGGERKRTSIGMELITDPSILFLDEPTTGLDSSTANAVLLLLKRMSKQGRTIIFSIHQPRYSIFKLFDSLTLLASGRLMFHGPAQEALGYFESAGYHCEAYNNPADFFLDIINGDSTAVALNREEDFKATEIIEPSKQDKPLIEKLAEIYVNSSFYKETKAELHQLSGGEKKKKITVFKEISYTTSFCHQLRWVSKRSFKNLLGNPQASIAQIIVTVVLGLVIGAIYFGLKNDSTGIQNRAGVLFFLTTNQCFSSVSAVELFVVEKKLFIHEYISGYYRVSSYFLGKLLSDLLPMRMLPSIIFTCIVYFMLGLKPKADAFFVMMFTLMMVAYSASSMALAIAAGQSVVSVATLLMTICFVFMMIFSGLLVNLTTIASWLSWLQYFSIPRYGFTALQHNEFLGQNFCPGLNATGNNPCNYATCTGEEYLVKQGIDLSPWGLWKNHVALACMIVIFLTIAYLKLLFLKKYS
Summary of the method: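 Cells were seeded at 5000/well for 24 h, then given colchicine, etoposide, mitoxantrone or topotecan ± non-toxic modulator (0.5–3.0 μM) for 72 h, with DMSO up to 0.5%. IC50 came from fitted curves (mean ± SD, three experiments). Fold-reversal = IC50 without modulator ÷ IC50 with modulator.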

[4] = test system: HEK293; assay: Effect on mitoxantrone-induced cytotoxicity against HEK293 cells assessed as fold change in mitoxantrone IC50 at 2 uM after 72 hrs by CCK8 assay relative to mitoxantrone IC50; conditions: human, hek293, 72 h; summary of the method: as §1
[5] = molecular target: T1, Broad substrate specificity ATP-binding cassette transporter ABCG2; assay: Reversal of ABCG2 (unknown origin)-mediated multidrug resistance in human S1-M1-80 cells assessed as fold-change in topotecan IC50 at 3 uM after 72 hrs by MTT assay relative to topotecan IC50; conditions: s1-m1-80, 72 h
Summary of the method: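 MTT readout in S1-M1-80 colon cancer cells (mitoxantrone-selected, held in 80 μM mitoxantrone, then drug-free 7 days before assay). Cells were seeded at 5000/well for 24 h, then given increasing mitoxantrone or topotecan with DMSO or non-toxic modulator for 72 h at 37 °C. IC50 came from fitted dose-response curves (at least three independent experiments). Fold-reversal = IC50 without modulator ÷ IC50 with modulator.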

## C=CC(C)(C)c1cc(/C=C/C(=O)c2ccc(O)cc2)c(OC)cc1O [LICOAGROCHACONE A]
[1]
  fold change (FC): 0.9
[2]
  Activity: Not Active
[3]
  fold change (FC): 7.1
[4]
  fold change (FC): 1
[5]
  fold change (FC): 32.7
